Measured values gathered from unrelated publications.
Each line is one published result; the experiments were not run side by side.
Target: MAP kinase-interacting serine/threonine-protein kinase 2 (MKNK2, Homo sapiens, UniProt Q9HBH9)

Compound | assay | setting | measurement | value
O=C(Nc1cnn(-c2csc(C(=O)NC3COC3)c2)c1)Nc1c(F)cccc1Cl | enzyme activity, inhibitor | 5 µM | remaining activity | 90.8%
Cc1ccc(Nc2nccc(N(C)c3ccc4c(C)n(C)nc4c3)n2)cc1S(N)(=O)=O | enzyme activity, inhibitor | 0.3 µM | inhibition | 3%
CC(C)(C)c1nc(-c2cccc(NS(=O)(=O)c3c(F)cccc3F)c2F)c(-c2ccnc(N)n2)s1 | enzyme activity, inhibitor, radiometric | 1 µM | remaining activity | 63%
FC(F)(F)Oc1cccc(-c2cnc3ccc(-c4ccncc4)nn23)c1 | enzyme activity, inhibitor, radiometric | 1 µM | activity vs control | 66%
CCN(CC)CCNC(=O)c1c(C)[nH]c(/C=C2\C(=O)Nc3ccc(F)cc32)c1C | enzyme activity, inhibitor | 0.3 µM | inhibition | -18%
Cc1ccc(C(=O)Nc2ccc(CN3CCN(C)CC3)c(C(F)(F)F)c2)cc1C#Cc1cnc2cccnn12 | enzyme activity, inhibitor | 23.5 nM | remaining activity | 33%
CS(=O)(=O)N1CCCC(NC(=O)[C@H](CCC2CCCCC2)NC(=O)c2ccc(CNC(=O)c3cnc4ccccn34)cc2)C1 (stereo partly drawn) | cell-free assay, competition with immobilised ligand | 0.1 µM | remaining binding | 84%
CSc1nc(C)c(-c2ccnc(Nc3ccc(N4CCOCC4)cc3)c2)[nH]1 | enzyme activity, inhibitor | 10 µM | inhibition | 94.9%
Cc1ncc(C(=O)Nc2ccc(CN3CCN(C)CC3)c(C(F)(F)F)c2)cc1C#Cc1cnc2cccnn12 | enzyme activity, inhibitor | 0.123 µM | inhibition | 51%
O=C(N[C@H]1CCCCC/C=C\C2C[C@@]2(C(=O)O)NC(=O)[C@@H]2C[C@@H](Oc3ccncc3)CN2C1=O)OC1CCCC1 (stereo partly drawn) | binding, competition with immobilised ligand | 1 µM | remaining binding | 75%
CS(=O)(=O)Nc1cccc(-c2csc(NC(=O)CSc3nc4nccnc4c(=O)n3CCc3ccccc3)n2)c1 | enzyme activity, inhibitor | 10 µM | inhibition | -10%
O=C(NCc1ncc(C(F)(F)F)cc1Cl)c1ccc2c(c1)C1(CCS(=O)(=O)CC1)[C@@H](C1CC1)N2S(=O)(=O)c1ccc(F)cc1 | cell-free assay, competition with immobilised ligand | 1 µM | remaining binding | 76%
O=C1NC(=O)c2cc(Nc3ccc(F)cc3)c(Nc3ccc(F)cc3)cc21 | cell-free assay | 0.5 µM | remaining signal | 101%
CCCOc1ccc(OC)c(F)c1C(=O)c1ccc(C(=O)N[C@@H]2CNC[C@H]2NC(=O)c2ccc3[nH]ncc3c2)cc1 | enzyme activity, inhibitor | 10 µM | remaining activity | 67%
CC(C)(C)C(=O)c1sc(NC2CCCCC2)nc1N | enzyme activity, inhibitor | 10 µM | remaining activity | 96%
Oc1cccc(-c2nc(N3CCOCC3)c3oc4ncccc4c3n2)c1 | enzyme activity, inhibitor | 10 µM | remaining activity | 90%
Cn1nc(C(=O)NCc2ccc(C(=O)O)cc2)cc1-c1ccc2[nH]ccc2c1 | cell-free assay, competition with immobilised ligand | 0.1 µM | remaining binding | 96%
Clc1ccc(Nc2nnc(Cc3ccncc3)c3ccccc23)cc1 | cell-free assay | 0.5 µM | remaining signal | 101%
CCC(=O)N[C@H]1CC[C@@H](C(=O)N(C)c2ccc(-c3nc4ccccc4o3)cc2)C1 | cell-free assay, competition with immobilised ligand | 1 µM | remaining binding | 100%
CN1CC(Oc2cnc(C#N)cc2-c2ccn3nc(NC(=O)C4CC4)cc3c2)C1 | enzyme activity, inhibitor | 1 µM | inhibition | 5%
Nc1nc(Nc2ccc(S(N)(=O)=O)cc2)nn1C(=O)c1c(F)cccc1F | cell-free assay | 0.5 µM | remaining signal | 95.9%
